Experimental data: ChEMBL document CHEMBL1156136, “Hypoxia-activated prodrugs: substituent effects on the properties of nitro seco-1,2,9,9a-tetrahydrocyclopropa[c]benz[e]indol-4-one (nitroCBI) prodrugs of DNA minor groove alkylating agents” (J Med Chem, 2009)
The source made the active and inactive calls. The calls are words filed in the database; no cut-off is given here.

What was measured:
[1] = test system: SiHa; test: Antitumor activity against human SiHa tumor bearing mouse assessed as cell kill at 42 umol/kg, iv; format: functional
Outline: (§1)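 SiHa xenografts grown subcutaneously (10⁷ cultured cells) in female homozygous nude CD1-Foxn1nu/nu mice, randomised at mean tumour diameter 8-10 mm. Single iv tail-vein dose, 42 μmol/kg, in 5% DMSO/20% PEG-400/75% lactate buffer pH 4.0. Given alone or 5 min after 15 Gy irradiation. Tumours excised 18 h later, enzymatically dissociated, clonogenic survivors per gram counted. Groups of 3-5 mice; ANOVA with Holm-Sidak on log data.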

[2] = test system: SiHa; test: Antitumor activity against human SiHa tumor bearing mouse assessed as log reduction of cell kill at 42 umol/kg, iv irradiated 5 mins before 15 Gy dose by cologenic assay; format: functional; outline: as §1
[3] = test system: SiHa; test: Hypoxic cytotoxicity ratio, IC50 for human SiHa cells in oxic condition to IC50 for human SiHa cells in hypoxic condition; format: functional
Outline: (§2)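 Log-phase monolayers exposed to drug for 4 h under aerobic (20% O2) or anoxic (<20 ppm O2) conditions, then sulforhodamine B staining 5 days later. IC50 interpolated as concentration lowering cell density to 50% of same-plate controls. HCR = IC50(oxic)/IC50(hypoxic), mean of intraexperiment ratios. A549 P450R line is a stable transfectant with 9-fold higher cytochrome c reduction rate than parent.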

[4] = test system: PC-3; test: Cytotoxicity against human PC3 cells in hypoxic condition after 4 hrs by sulforhodamine B assay; format: functional, cell-based; conditions: PC-3, 4 h; outline: as §2
[5] = Cytotoxicity against human H1299 cells in hypoxic condition after 4 hrs by sulforhodamine B assay; format: functional, cell-based; conditions: NCI-H1299, 4 h; outline: as §2
[6] = test system: HCT-116; test: Cytotoxicity against human HCT116 cells in hypoxic condition after 4 hrs by sulforhodamine B assay; format: functional, cell-based; conditions: HCT-116, 4 h; outline: as §2
[7] = test system: A-375; test: Hypoxic cytotoxicity ratio, IC50 for human A375 cells in oxic condition to IC50 for human A375 cells in hypoxic condition; format: functional; outline: as §2
[8] = test system: HCT-116; test: Hypoxic cytotoxicity ratio, IC50 for human HCT116 cells in oxic condition to IC50 for human HCT116 cells in hypoxic condition; format: functional; outline: as §2
[9] = test system: A549; test: Cytotoxicity against human A549 cells in hypoxic condition after 4 hrs by sulforhodamine B assay; format: functional, cell-based; conditions: A549, 4 h; outline: as §2
[10] = test system: SK-OV-3; test: Cytotoxicity against human SKOV3 cells in hypoxic condition after 4 hrs by sulforhodamine B assay; format: functional, cell-based; conditions: SK-OV-3, 4 h; outline: as §2
[11] = test system: NCI-H460; test: Hypoxic cytotoxicity ratio, IC50 for human H460 cells in oxic condition to IC50 for human H460 cells in hypoxic condition; format: functional; outline: as §2
[12] = test system: A-375; test: Cytotoxicity against human A375 cells in hypoxic condition after 4 hrs by sulforhodamine B assay; format: functional, cell-based; conditions: A-375, 4 h; outline: as §2
[13] = test system: A549; test: Hypoxic cytotoxicity ratio, IC50 for oxic condition to IC50 for hypoxic condition in human A549 cells overexpressing human NADPH/cytochrome P450 oxidoreductase; format: functional; outline: as §2
[14] = test system: SiHa; test: Cytotoxicity against human SiHa cells in oxic condition after 4 hrs by sulforhodamine B assay; format: functional, cell-based; outline: as §2
[15] = test system: HCT-116; test: Cytotoxicity against human HCT116 cells in oxic condition after 4 hrs by sulforhodamine B assay; format: functional, cell-based; conditions: HCT-116, 4 h; outline: as §2
[16] = test system: C-33-A; test: Cytotoxicity against human C33A cells in oxic condition after 4 hrs by sulforhodamine B assay; format: functional, cell-based; outline: as §2
[17] = test system: NCI-H460; test: Cytotoxicity against human H460 cells in hypoxic condition after 4 hrs by sulforhodamine B assay; format: functional, cell-based; conditions: NCI-H460, 4 h; outline: as §2
[18] = test system: HT-29; test: Cytotoxicity against human HT-29 cells assessed as surviving fraction in oxic condition at 30 uM by clonogenic assay; format: functional
Outline: (§3)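 Clonogenic assay on single-cell suspensions from dissociated HT29 spheroids, about 1 × 10⁶ cells/mL. Drug exposure 4 h at 37 °C under 5% CO2 in O2 or in N2. Colonies grown 14 days, methylene blue stained, >50 cells counted. Surviving fraction = PE(treated)/PE(control); C10 is the concentration giving 10% survival, from the fitted curve.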

[19] = test system: HT-29; test: Hypoxic cytotoxicity ratio, IC50 for human HT-29 cells in oxic condition to IC50 for human HT-29 cells in hypoxic condition; format: functional; outline: as §2
[20] = test system: A-375; test: Cytotoxicity against human A375 cells in oxic condition after 4 hrs by sulforhodamine B assay; format: functional, cell-based; conditions: A-375, 4 h; outline: as §2
[21] = test system: A549; test: Cytotoxicity against human A549 cells overexpressing human NADPH/cytochrome P450 oxidoreductase in hypoxic condition after 4 hrs by sulforhodamine B assay; format: functional, cell-based; conditions: A549, 4 h; outline: as §2
[22] = test system: C-33-A; test: Cytotoxicity against human C33A cells in hypoxic condition after 4 hrs by sulforhodamine B assay; format: functional, cell-based; outline: as §2
[23] = test system: NCI-H460; test: Cytotoxicity against human H460 cells in oxic condition after 4 hrs by sulforhodamine B assay; format: functional, cell-based; conditions: NCI-H460, 4 h; outline: as §2
[24] = test system: A549; test: Cytotoxicity against human A549 cells overexpressing human NADPH/cytochrome P450 oxidoreductase in oxic condition after 4 hrs by sulforhodamine B assay; format: functional, cell-based; conditions: A549, 4 h; outline: as §2
[25] = test system: SK-OV-3; test: Cytotoxicity against human SKOV3 cells in oxic condition after 4 hrs by sulforhodamine B assay; format: functional, cell-based; conditions: SK-OV-3, 4 h; outline: as §2
[26] = test system: SK-OV-3; test: Hypoxic cytotoxicity ratio, IC50 for human SKOV3 cells in oxic condition to IC50 for human SKOV3 cells in hypoxic condition; format: functional; outline: as §2
[27] = test system: HT-29; test: Cytotoxicity against human HT-29 cells assessed as cell kill in hypoxic condition by clonogenic assay; format: functional; outline: as §3
[28] = Hypoxic cytotoxicity ratio, IC50 for human H1299 cells in oxic condition to IC50 for human H1299 cells in hypoxic condition; format: functional, NCI-H1299; outline: as §2
[29] = Cytotoxicity against human H1299 cells in oxic condition after 4 hrs by sulforhodamine B assay; format: functional, cell-based; conditions: NCI-H1299, 4 h; outline: as §2
[30] = test system: C-33-A; test: Hypoxic cytotoxicity ratio, IC50 for human C33A cells in oxic condition to IC50 for human C33A cells in hypoxic condition; format: functional; outline: as §2
[31] = test system: PC-3; test: Hypoxic cytotoxicity ratio, IC50 for human PC3 cells in oxic condition to IC50 for human PC3 cells in hypoxic condition; format: functional; outline: as §2
[32] = test system: Mus musculus; test: Toxicity in mouse at 100 umol/kg, ip; format: organism-based; conditions: in vivo
[33] = test system: HT-29; test: Cytotoxicity against human HT-29 cells in hypoxic condition after 4 hrs by sulforhodamine B assay; format: functional, cell-based; conditions: HT-29, 4 h; outline: as §2
[34] = test system: HT-29; test: Hypoxic cytotoxicity ratio, IC50 for human HT-29 cells in oxic condition to IC50 for human HT-29 cells in hypoxic condition by clonogenic assay; format: functional
[35] = test system: SiHa; test: Cytotoxicity against human SiHa cells in hypoxic condition after 4 hrs by sulforhodamine B assay; format: functional, cell-based; outline: as §2
[36] = test system: PC-3; test: Cytotoxicity against human PC3 cells in oxic condition after 4 hrs by sulforhodamine B assay; format: functional, cell-based; conditions: PC-3, 4 h; outline: as §2
[37] = test system: A549; test: Hypoxic cytotoxicity ratio, IC50 for human A549 cells in oxic condition to IC50 for human A549 cells in hypoxic condition; format: functional; outline: as §2
[38] = test system: A549; test: Cytotoxicity against human A549 cells in oxic condition after 4 hrs by sulforhodamine B assay; format: functional, cell-based; conditions: A549, 4 h; outline: as §2
[39] = test system: HT-29; test: Cytotoxicity against human HT-29 cells in oxic condition after 4 hrs by sulforhodamine B assay; format: functional, cell-based; conditions: HT-29, 4 h; outline: as §2

Question: Which Activity [1] does the source give for CN(C)CCOc1ccc2[nH]c(C(=O)N3CC(CCl)c4c3cc([N+](=O)[O-])c3cc(S(N)(=O)=O)ccc43)cc2c1 (centres undefined) here?
Answer: The Activity was “inactive”.

Question: What about the Activity [2] of the same compound?
Answer: The Activity was 2.7.

Question: And the “Ratio IC50” value [3]?
Answer: The value was 71.

Question: What about the IC50 [4] of the same compound?
Answer: The IC50 was 37 nM.

Question: What about the IC50 [5] of the same compound?
Answer: The IC50 was 110 nM.

Question: And the IC50 [6]?
Answer: The IC50 was 15 nM.

Question: What about the “Ratio IC50” value [7] of the same compound?
Answer: The value was 19.

Question: What about the “Ratio IC50” value [8] of the same compound?
Answer: The value was 110.

Question: And the IC50 [9]?
Answer: Its IC50 is 35 nM.

Question: What about the IC50 [10] of the same compound?
Answer: Its IC50 is 0.028 nM.

Question: What about the “Ratio IC50” value [11] of the same compound?
Answer: Its value is 36.

Question: And the IC50 [12]?
Answer: The IC50 was 150 nM.

Question: What about the “Ratio IC50” value [13] of the same compound?
Answer: The value was 140.

Question: What about the IC50 [14] of the same compound?
Answer: The IC50 was 1700 nM.

Question: And the IC50 [15]?
Answer: The IC50 was 1700 nM.

Question: And the IC50 [16]?
Answer: The IC50 was 500 nM.

Question: And the IC50 [17]?
Answer: The IC50 was 110 nM.

Question: And the Activity [18]?
Answer: The Activity was greater than 10%.

Question: What about the “Ratio IC50” value [19] of the same compound?
Answer: Its value is 330.

Question: And the IC50 [20]?
Answer: Its IC50 is 2900 nM.

Question: What about the IC50 [21] of the same compound?
Answer: The IC50 was 6 nM.

Question: What about the IC50 [22] of the same compound?
Answer: The IC50 was 3 nM.

Question: What about the IC50 [23] of the same compound?
Answer: Its IC50 is 3800 nM.

Question: And the IC50 [24]?
Answer: The IC50 was 860 nM.

Question: And the IC50 [25]?
Answer: The IC50 was 6900 nM.

Question: What about the “Ratio IC50” value [26] of the same compound?
Answer: Its value is 275.

Question: What about the C10 [27] of the same compound?
Answer: Its C10 is 0.4 µM.

Question: And the “Ratio IC50” value [28]?
Answer: The value was 180.

Question: What about the IC50 [29] of the same compound?
Answer: Its IC50 is 6300 nM.

Question: And the “Ratio IC50” value [30]?
Answer: The value was 240.

Question: And the “Ratio IC50” value [31]?
Answer: The value was 180.

Question: And the Activity [32]?
Answer: The Activity was “Non-toxic”.

Question: And the IC50 [33]?
Answer: Its IC50 is 0.018 nM.

Question: And the “Ratio IC50” value [34]?
Answer: The value was 125.

Question: What about the IC50 [35] of the same compound?
Answer: Its IC50 is 34 nM.

Question: And the IC50 [36]?
Answer: The IC50 was 2900 nM.

Question: And the “Ratio IC50” value [37]?
Answer: Its value is 30.

Question: And the IC50 [38]?
Answer: Its IC50 is 950 nM.

Question: What about the IC50 [39] of the same compound?
Answer: The IC50 was 4600 nM.
